Experimental data taken from ChEMBL document CHEMBL1152714, “Design, synthesis and biological evaluation of a novel class of anticancer agents: anthracenylisoxazole lexitropsin conjugates” (Bioorg Med Chem, 2009).
The source made the active and inactive calls. No cut-off for these calls is given here.

Key:
[1] = Antitumor activity against human NCI60 cells after 48 hrs by SRB assay; type: functional; settings: NCI60, 48 h
Method in brief: (§1)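 Cells were exposed to the drug continuously for 48 h. Cell viability or growth was estimated with the sulforhodamine B protein assay.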

Homo sapiens [2] = species on record: Homo sapiens; test: Binding affinity to human DNA at a drug-DNA ratio of 1:1 by fluorescence experiment
Method in brief: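 Solution fluorescence was measured on histone-free human DNA mixed with the ligand at a 1:1 molar ratio. The shift in λmax was monitored.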

Mus musculus [3] = test: Acute toxicity in ip dosed mouse; type: organism-based; settings: in vivo
Method in brief: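 Mice given three dose regimens (100, 200 and 400 mg/kg), with animals followed to day 14 and body weight recorded at day 14 for signs of acute toxicity.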

Mus musculus [4] = test: Toxicity in mouse assessed as weight gain at 100 mg/kg, ip after 14 days; type: organism-based; set-up: dose 100 mg/kg, route intraperitoneal; settings: in vivo, 336 h
Method in brief: (§2)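 Acute toxicity was tested in mice at three dose regimens (100, 200 and 400 mg/kg). Body weight was assessed at day 14.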

[5] = Binding affinity to Hurley-oligonucleotide at 10 uM by microarray fluorescence experiment
Method in brief: (§3)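 DNA was prepared in TE buffer with 10 mM KCl at pH 7.0, to a final concentration of 400 […]. The oligonucleotide was hybridized with Cy3-AP3-dCTP. The ligand was 10 μM in aqueous 25% DMSO. Mixtures were incubated at 37°C for 5 min, then printed on slides. Excitation was at 310, 380, 410 and 485 nm, emission at 530 nm. Slides were read on a microarray scanner at 10 μm resolution.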

DNA = test: Binding affinity to calf thymus DNA at 10 uM by microarray fluorescence experiment; type: nucleic-acid assay; settings: Bos taurus; method in brief: as §3
Mus musculus [6] = test: Toxicity in mouse assessed as weight gain at 200 mg/kg, ip after 14 days; type: organism-based; set-up: dose 200 mg/kg, route intraperitoneal; settings: in vivo, 336 h; method in brief: as §2
Mus musculus [7] = test: Toxicity in mouse assessed as weight gain at 400 mg/kg, ip after 14 days; type: organism-based; set-up: dose 400 mg/kg, route intraperitoneal; settings: in vivo, 336 h; method in brief: as §2
SNB-75 = test: Antitumor activity against human SNB75 cells overexpressing c-myc after 48 hrs by SRB assay; type: functional; settings: SNB-75, 48 h; method in brief: as §1
HOP-62 = test: Antitumor activity against human HOP62 cells overexpressing c-myc after 48 hrs by SRB assay; type: functional; settings: HOP-62, 48 h; method in brief: as §1
NCI-H226 = test: Antitumor activity against human NCI-H226 cells overexpressing c-myc after 48 hrs by SRB assay; type: functional; settings: NCI-H226, 48 h; method in brief: as §1
[8] = molecular target: DNA polymerase I, thermostable (Thermus aquaticus) (UniProt P19821); test: Inhibition of Taq polymerase
Sequence of DNA polymerase I, thermostable (Thermus aquaticus) (P19821 whole entry): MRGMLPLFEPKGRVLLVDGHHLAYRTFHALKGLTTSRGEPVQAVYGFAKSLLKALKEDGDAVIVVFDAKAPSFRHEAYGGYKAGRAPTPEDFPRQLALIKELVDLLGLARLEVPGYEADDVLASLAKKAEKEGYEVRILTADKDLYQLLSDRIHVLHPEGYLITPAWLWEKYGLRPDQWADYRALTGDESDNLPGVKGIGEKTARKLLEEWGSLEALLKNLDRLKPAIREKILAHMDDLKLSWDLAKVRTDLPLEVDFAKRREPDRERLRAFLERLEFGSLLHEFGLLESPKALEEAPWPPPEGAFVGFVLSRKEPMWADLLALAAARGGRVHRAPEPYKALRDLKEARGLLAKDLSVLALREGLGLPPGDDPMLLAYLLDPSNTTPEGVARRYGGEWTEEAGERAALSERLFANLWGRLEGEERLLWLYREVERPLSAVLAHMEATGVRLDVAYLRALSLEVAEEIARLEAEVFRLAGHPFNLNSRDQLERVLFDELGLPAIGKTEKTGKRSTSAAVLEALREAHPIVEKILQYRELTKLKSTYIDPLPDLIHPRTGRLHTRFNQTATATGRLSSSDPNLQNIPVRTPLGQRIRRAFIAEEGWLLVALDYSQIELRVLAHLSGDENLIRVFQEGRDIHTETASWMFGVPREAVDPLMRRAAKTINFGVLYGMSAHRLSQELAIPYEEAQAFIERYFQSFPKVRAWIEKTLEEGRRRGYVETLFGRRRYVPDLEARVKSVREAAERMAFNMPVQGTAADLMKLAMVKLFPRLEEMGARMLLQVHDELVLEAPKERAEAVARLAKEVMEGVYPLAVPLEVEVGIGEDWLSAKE

Homo sapiens [9] = species on record: Homo sapiens; test: Stabilization of human telomeric G-quadruplex DNA assessed as inhibition of duplex formation at 5 uM by ESI-MS study
Method in brief: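 Time-course ESI-MS was run on a mixture of 5 μM G-quadruplex DNA, 5 μM complementary C-DNA and 5 μM ligand. Ion intensities of single-stranded and duplex DNA were followed as the strands re-hybridized. TMPyP4 was the positive control and no ligand the negative control.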

[10] = molecular target: Telomerase reverse transcriptase (Homo sapiens) (UniProt O14746); test: Inhibition of telomerase assessed as telomere elongation by TRAP assay
Sequence of Telomerase reverse transcriptase (Homo sapiens) (O14746 whole entry): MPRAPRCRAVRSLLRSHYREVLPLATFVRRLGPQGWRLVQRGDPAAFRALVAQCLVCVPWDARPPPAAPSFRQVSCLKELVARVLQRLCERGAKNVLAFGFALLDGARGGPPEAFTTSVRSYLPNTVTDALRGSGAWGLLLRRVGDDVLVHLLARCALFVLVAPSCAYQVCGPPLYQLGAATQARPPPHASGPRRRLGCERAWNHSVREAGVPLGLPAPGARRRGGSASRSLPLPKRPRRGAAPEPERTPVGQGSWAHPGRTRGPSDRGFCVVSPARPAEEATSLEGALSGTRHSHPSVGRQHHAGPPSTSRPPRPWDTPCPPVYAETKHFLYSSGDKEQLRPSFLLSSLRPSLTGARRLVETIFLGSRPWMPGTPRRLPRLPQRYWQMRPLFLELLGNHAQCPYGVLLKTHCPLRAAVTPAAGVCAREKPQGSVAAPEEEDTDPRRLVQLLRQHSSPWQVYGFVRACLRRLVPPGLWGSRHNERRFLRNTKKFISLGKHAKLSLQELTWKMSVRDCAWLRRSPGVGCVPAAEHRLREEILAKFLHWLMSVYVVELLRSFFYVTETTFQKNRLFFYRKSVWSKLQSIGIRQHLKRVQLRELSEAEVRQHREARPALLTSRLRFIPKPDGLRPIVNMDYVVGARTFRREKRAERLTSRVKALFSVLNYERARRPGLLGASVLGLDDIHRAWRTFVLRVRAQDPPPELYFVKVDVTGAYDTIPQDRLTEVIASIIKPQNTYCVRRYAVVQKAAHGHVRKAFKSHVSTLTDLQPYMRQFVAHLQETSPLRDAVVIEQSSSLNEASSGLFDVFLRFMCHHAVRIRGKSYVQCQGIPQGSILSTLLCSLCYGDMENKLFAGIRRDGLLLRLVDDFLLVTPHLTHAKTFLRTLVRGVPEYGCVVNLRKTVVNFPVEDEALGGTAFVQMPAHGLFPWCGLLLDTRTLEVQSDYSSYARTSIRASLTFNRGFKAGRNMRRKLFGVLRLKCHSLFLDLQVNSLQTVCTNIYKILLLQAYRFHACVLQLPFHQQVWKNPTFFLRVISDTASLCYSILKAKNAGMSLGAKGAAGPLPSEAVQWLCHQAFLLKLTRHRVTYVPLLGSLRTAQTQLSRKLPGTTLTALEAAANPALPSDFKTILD
Method in brief: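 Telomere elongation was assessed by a TRAP assay with gel electrophoresis read-out.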

HOP-92 = test: Antitumor activity against human HOP92 cells overexpressing c-myc after 48 hrs by SRB assay; type: functional; settings: HOP-92, 48 h; method in brief: as §1
SF-539 = test: Antitumor activity against human SF539 cells overexpressing c-myc after 48 hrs by SRB assay; type: functional; settings: SF-539, 48 h; method in brief: as §1
EKVX = test: Antitumor activity against human EKVX cells overexpressing c-myc after 48 hrs by SRB assay; type: functional; method in brief: as §1
SF-295 = test: Antitumor activity against human SF295 cells overexpressing c-myc after 48 hrs by SRB assay; type: functional; settings: SF-295, 48 h; method in brief: as §1
HCC 2998 = test: Antitumor activity against human HCC2998 cells overexpressing c-myc after 48 hrs by SRB assay; type: functional; settings: HCC 2998, 48 h; method in brief: as §1

SMILES | GI50 ([1]; read-out: GI50) [µM] | GI50 ([1]; read-out: pGI50 (converted)) [µM] | other results
Cc1onc(-c2c3ccccc3cc3ccccc23)c1C(=O)Nc1cc(C(=O)Nc2cc(C(=O)NCCCN(C)C)n(C)c2)n(C)c1 | 10.5 | 12.3 | Activity (Homo sapiens [2]): Active; Activity (Mus musculus [3]): Non-toxic; Activity (Mus musculus [4]): Toxic; Activity [5]: Active; Activity (DNA): Active; Activity (Mus musculus [6]): Toxic; Activity (Mus musculus [7]): Toxic
Cc1onc(-c2c3ccccc3c(Br)c3ccccc23)c1C(=O)Nc1cc(C(=O)NCCCN(C)C)n(C)c1 | 8.71 | 8.71 | GI50 (SNB-75): 0.158 µM
Cc1onc(-c2c3ccccc3cc3ccccc23)c1C(=O)Nc1cc(C(=O)Nc2cc(C(=O)N(CCCN(C)C)CCCN(C)C)n(C)c2)n(C)c1 | 15.5 | 15.5 | 
CN(C)CCCNC(=O)c1cc(NC(=O)c2cc(NC(=O)c3onc(-c4c5ccccc5cc5ccccc45)c3C(=O)Nc3cc(C(=O)Nc4cc(C(=O)NCCCN(C)C)n(C)c4)n(C)c3)cn2C)cn1C | 20.4 | 20.4 | 
Cc1onc(-c2c3ccccc3cc3ccccc23)c1C(=O)Nc1cc(C(=O)NCCCN(C)C)n(C)c1 | 7.94 | 7.94 | GI50 (HOP-62): 0.407 µM
Cc1onc(-c2c3ccccc3cc3ccccc23)c1C(=O)NCCCN(C)C | 32.4 | 32.4 | GI50 (NCI-H226): < 0.01 µM
Cc1onc(-c2c3ccccc3c(Cl)c3ccccc23)c1C(=O)Nc1cc(C(=O)NCCCN(C)C)n(C)c1 | 1.78 | 1.91 | Activity [8]: inactive; Activity (Homo sapiens [9]): Active; Activity [10]: Active; GI50 (HOP-92): 0.0933 µM
Cc1onc(-c2c3ccccc3c(-c3ccccc3)c3ccccc23)c1C(=O)Nc1cc(C(=O)NCCCN(C)C)n(C)c1 | 0.95 | 1.95 | GI50 (SF-539): < 0.01 µM; Activity (Homo sapiens [9]): Active; GI50 (HOP-62): 0.0105 µM; GI50 (HOP-92): 0.0631 µM
CCOC(=O)c1c(-c2c3ccccc3nc3ccccc23)noc1C | 20.4 | 20.4 | 
Cc1onc(-c2c3ccccc3cc3ccccc23)c1C(=O)Nc1cc(C(=O)N(CCCN(C)C)CCCN(C)C)n(C)c1 | 3.89 | 3.89 | 
C[n+]1ccc(-c2c3nc(c(-c4cc[n+](C)cc4)c4ccc([nH]4)c(-c4cc[n+](C)cc4)c4ccc([nH]4)c(-c4cc[n+](C)cc4)c4nc2C=C4)C=C3)cc1 |  |  | Activity (Homo sapiens [9]): Active
Cc1onc(-c2c3ccccc3nc3ccccc23)c1C(=O)Nc1cc(C(=O)Nc2cc(C(=O)NCCCN(C)C)n(C)c2)n(C)c1 | 20.9 | 20.9 | GI50 (EKVX): 0.661 µM; GI50 (SF-295): 0.0302 µM; GI50 (HCC 2998): 0.776 µM
Cc1onc(-c2c3ccccc3cc3ccccc23)c1C(=O)N(CCCN(C)C)CCCN(C)C | 4.57 | 4.9 | 
